{
  "source": "ChEMBL document CHEMBL1143199",
  "about": "“Discovery and SAR of hydrazide antagonists of the pituitary adenylate cyclase-activating polypeptide (PACAP) receptor type 1 (PAC1-R)” (Bioorg Med Chem Lett, 2008)",
  "note": "Activity calls are given as the source filed them. No cut-off for these calls is given here.",
  "data": [
    {"molecular_target": "T1, Pituitary adenylate cyclase-activating polypeptide type I receptor (Homo sapiens, UniProt P41586)", "test": "Displacement of [125I]PACAP27 from PAC1R expressed in HEK293f cells", "type": "cell-based", "details": "not given", "summary_of_the_method": "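Membranes from HEK293f cells expressing PAC1R (5 lg protein) incubated with 0.2 nM ¹²⁵I-PACAP27 in 50 mM Tris–HCl pH 7.4, 5 mM MgCl₂, 20 min at 37 °C; nonspecific binding with 300 nM unlabeled PACAP38. Terminated by filtration through PEI-soaked GF/B filters, three ice-cold buffer washes, radioactivity counted; Ki reported.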", "units": {"Ki": "µM"}, "values": [
      {"compound": "COc1cc(/C=N/NC(=O)c2ccc(O)c(Cl)c2)cc(OC)c1OCc1ccc(C(C)C)cc1", "Ki": 0.056},
      {"compound": "COc1cc(/C=N/NC(=O)c2ccc(O)c(Cl)c2)cc(OC)c1OCc1ccc(C(F)(F)F)cc1", "Ki": 0.14},
      {"compound": "COc1cc(/C=N/NC(=O)c2ccc(O)c(Cl)c2)cc(OCc2c(C)c(C)cc(C)c2C)c1OC", "Ki": 0.167},
      {"compound": "O=C(N/N=C/c1cccc(OCc2cccc(C(F)(F)F)c2)c1)c1ccc(O)c(Cl)c1", "Ki": 0.554},
      {"compound": "O=C(N/N=C/c1cccc2c1ccn2Cc1cccc(C(F)(F)F)c1)c1ccc(O)c(Cl)c1", "Ki": 0.085},
      {"compound": "COc1cc(/C=N/NC(=O)c2cccc(Cl)c2)cc(OC)c1OCc1ccc(C(C)C)cc1", "Activity": "inactive"},
      {"compound": "O=C(N/N=C/c1ccc(OCc2cccc(C(F)(F)F)c2)cc1)c1ccc(O)c(Cl)c1", "Ki": 0.537},
      {"compound": "COc1cc(-c2nnc(-c3ccc(O)c(Cl)c3)s2)cc(OC)c1OCc1ccc(C(C)C)cc1", "Activity": "inactive"},
      {"compound": "COc1cc(/C=N/NC(=O)c2ccc(O)c(Cl)c2)ccc1OCc1ccc(C(C)C)cc1", "Activity": "inactive"},
      {"compound": "O=C(N/N=C/c1ccc(OCc2ccccc2)cc1)c1ccc(O)c(Cl)c1", "Ki": 0.522},
      {"compound": "CC(=O)Nc1ccc(COc2ccc(/C=N/NC(=O)c3ccc(O)c(Cl)c3)cc2)cc1", "Activity": "inactive"},
      {"compound": "COc1cc(/C=N/NC(=O)c2ccc(O)c(Cl)c2)cc(OC)c1OCc1cccc(C(F)(F)F)c1", "Ki": 0.204},
      {"compound": "COc1cc(/C=N/NC(=O)c2ccc(O)c(Cl)c2)cc(OC)c1OCc1ccccc1", "Ki": 0.185},
      {"compound": "O=C(N/N=C/c1cccc(COc2cccc(C(F)(F)F)c2)c1)c1ccc(O)c(Cl)c1", "Ki": 0.274},
      {"compound": "COc1cc(/C=N/NC(=O)c2ccc3[nH]ncc3c2)cc(OC)c1OCc1ccc(C(C)C)cc1", "Activity": "inactive"},
      {"compound": "COc1cc(/C=N/NC(=O)c2ccc(O)c(Cl)c2)cc(OCc2cccc(C(F)(F)F)c2)c1OC", "Activity": "inactive"},
      {"compound": "COc1cc(/C=N/NC(=O)c2ccc(O)c(Cl)c2)cc(OCc2ccc(C(C)C)cc2)c1OC", "Ki": 0.152},
      {"compound": "O=C(N/N=C/c1cccc(COc2ccc(C(F)(F)F)cc2)c1)c1ccc(O)c(Cl)c1", "Ki": 0.241},
      {"compound": "COc1cc(/C=N/NC(=O)c2ccc(O)c(Cl)c2)ccc1OCc1cccc(C(F)(F)F)c1", "Ki": 0.404},
      {"compound": "COc1cc(-c2nnc(-c3ccc(O)c(Cl)c3)o2)cc(OC)c1OCc1ccc(C(C)C)cc1", "Activity": "inactive"}
    ]},
    {"molecular_target": "T2, Pituitary adenylate cyclase-activating polypeptide type I receptor (Rattus norvegicus) (UniProt P32215)", "T2 sequence (whole entry)": "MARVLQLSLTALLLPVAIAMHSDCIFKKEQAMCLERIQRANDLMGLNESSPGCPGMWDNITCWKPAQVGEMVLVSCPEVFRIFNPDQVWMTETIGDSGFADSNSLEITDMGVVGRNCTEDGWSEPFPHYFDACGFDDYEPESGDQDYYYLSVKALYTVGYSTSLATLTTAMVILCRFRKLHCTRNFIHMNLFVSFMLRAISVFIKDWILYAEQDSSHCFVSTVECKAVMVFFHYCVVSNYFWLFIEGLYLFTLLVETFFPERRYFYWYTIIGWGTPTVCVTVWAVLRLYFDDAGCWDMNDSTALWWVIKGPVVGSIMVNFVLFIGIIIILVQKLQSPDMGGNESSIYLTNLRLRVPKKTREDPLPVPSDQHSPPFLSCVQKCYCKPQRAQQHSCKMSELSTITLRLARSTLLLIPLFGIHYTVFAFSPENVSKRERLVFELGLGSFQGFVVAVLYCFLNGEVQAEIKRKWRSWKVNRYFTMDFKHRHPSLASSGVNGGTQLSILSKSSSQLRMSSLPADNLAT", "test": "Antagonist activity at PAC1R in rat AR42J cells assessed as PACAP-induced calcium mobilization by FLIPR assay", "type": "functional, cell-based", "details": "AR-42J", "summary_of_the_method": "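Cells loaded with Fluo-4AM for 2 h, preincubated with compounds 30 min at room temperature, then challenged with 2 nM PACAP-27; intracellular calcium changes monitored by FLIPR; Kb calculated.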", "units": {"Kb": "µM"}, "values": [
      {"compound": "COc1cc(/C=N/NC(=O)c2ccc(O)c(Cl)c2)cc(OC)c1OCc1ccc(C(C)C)cc1", "Kb": 0.2}
    ]},
    {"molecular_target": "T1, Pituitary adenylate cyclase-activating polypeptide type I receptor", "test": "Displacement of [125I]PACAP27 from PAC1R expressed in HEK293f cells at 3 uM", "type": "cell-based", "details": "not given", "units": {"Activity": "%"}, "values": [
      {"compound": "COc1cc(/C=N/NC(=O)c2ccc(O)c(Cl)c2)ccc1OCc1ccc(C(F)(F)F)cc1", "Activity": 50},
      {"compound": "O=C(N/N=C/c1cccc2c1ccn2Cc1ccc(OCc2ccccc2)cc1)c1ccc(O)c(Cl)c1", "Activity": 51},
      {"compound": "O=C(N/N=C/c1ccc(OCc2ccc(C(F)(F)F)cc2)cc1)c1ccc(O)c(Cl)c1", "Activity": 43},
      {"compound": "COc1cc(C(=O)NNC(=O)c2ccc(O)c(Cl)c2)cc(OC)c1OCc1ccc(C(C)C)cc1", "Activity": 40},
      {"compound": "COc1cc(/C=N/NC(=O)c2ccc(O)c(Cl)c2)cc(OC)c1OCc1ccc(NC(C)=O)cc1", "Activity": 43},
      {"compound": "COc1cc(CNNC(=O)c2ccc(O)c(Cl)c2)cc(OC)c1OCc1ccc(C(C)C)cc1", "Activity": 46},
      {"compound": "COc1cc(/C=N/NC(=O)c2ccc(O)c(Cl)c2)ccc1OCc1ccc(NC(C)=O)cc1", "Activity": 34},
      {"compound": "O=C(N/N=C/c1ccc(COc2ccccc2)cc1)c1ccc(O)c(Cl)c1", "Activity": 41},
      {"compound": "COc1cc(C(=O)N/N=C/c2cc(OC)c(OCc3ccc(C(C)C)cc3)c(OC)c2)ccc1O", "Activity": 44},
      {"compound": "COc1cc(/C=N/NC(=O)c2ccc(O)cc2)cc(OC)c1OCc1ccc(C(C)C)cc1", "Activity": 22},
      {"compound": "O=C(N/N=C/c1cccc2c1ccn2Cc1ccccc1)c1ccc(O)c(Cl)c1", "Activity": 55},
      {"compound": "CNC(=O)c1ccc(COc2ccc(/C=N/NC(=O)c3ccc(O)c(Cl)c3)cc2OC)cc1", "Activity": 36}
    ]}
  ]
}
